{
  "source": "ChEMBL document CHEMBL1156148",
  "about": "“Isolation, structure and biological activities of platencin A(2)-A(4) from Streptomyces platensis” (Bioorg Med Chem, 2010)",
  "key": {"Bacillus subtilis": {"tested_on": "Bacillus subtilis", "experiment": "Antibacterial activity against Bacillus subtilis MB964 after 20 hrs by NCCLS method", "assay_type": "functional", "conditions": "MB964, 20 h", "outline": "(§1)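 Twofold serial broth dilution in cation-adjusted Mueller Hinton broth per NCCLS guidelines. Inoculum 10^5 CFU/mL, incubated at 37 °C for 20 h with compound in growth medium. MIC taken as the lowest concentration preventing visible growth.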"}, "Escherichia coli [1]": {"tested_on": "Escherichia coli", "experiment": "Antibacterial activity against envelope disrupted Escherichia coli MB5746 after 20 hrs by NCCLS method", "assay_type": "functional", "conditions": "MB5746, 20 h", "outline": "as §1"}, "Staphylococcus aureus [2]": {"tested_on": "Staphylococcus aureus", "experiment": "Antibacterial activity against Staphylococcus aureus Smith after 20 hrs by NCCLS method", "assay_type": "functional", "outline": "as §1"}, "Escherichia coli [3]": {"tested_on": "Escherichia coli", "experiment": "Antibacterial activity against wild type Escherichia coli MB2884 after 20 hrs by NCCLS method", "assay_type": "functional", "conditions": "MB2884, 20 h", "outline": "as §1"}, "HeLa": {"tested_on": "HeLa", "experiment": "Cytotoxicity against human HeLa cells by MTT assay", "assay_type": "functional, cell-based"}, "[4]": {"experiment": "Inhibition of Staphylococcus aureus FAS2 assessed as 2-[14C]malonyl-CoA incorporation after 90 mins by scintillation counting", "outline": "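Partially purified S. aureus fatty-acid synthesis enzyme mix (1.26 µg) preincubated 20 min at room temperature with serially diluted compound. Buffer: 100 mM sodium phosphate pH 7.0, EDTA, NADPH, NADH, DTT, β-mercaptoethanol, 20 µM octanoyl-CoA (or lauroyl-CoA), 4% DMSO, 5 µM ACP. Started with 4 µM final [2-14C]malonyl-CoA, run 90 min at 37 °C, stopped with perchloric acid, and counted by scintillation on phospholipid-coated flash plates.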"}, "Staphylococcus aureus [5]": {"tested_on": "Staphylococcus aureus", "experiment": "Antibacterial activity against Staphylococcus aureus Lin after 20 hrs by NCCLS method in presence of 50 % serum", "assay_type": "functional"}, "Haemophilus influenzae": {"tested_on": "Haemophilus influenzae", "experiment": "Antibacterial activity against Haemophilus influenzae MSD2261 after 20 hrs by NCCLS method", "assay_type": "functional", "conditions": "MSD2261, 20 h", "outline": "as §1"}, "Candida albicans": {"tested_on": "Candida albicans", "experiment": "Antifungal activity against Candida albicans after 20 hrs by NCCLS method", "assay_type": "functional", "outline": "as §1"}, "Staphylococcus aureus [6]": {"tested_on": "Staphylococcus aureus", "experiment": "Antibacterial activity against Staphylococcus aureus expressing FabF antisense plasmid S1-1941 assessed as minimum concentration required to produce differential zone of clearance after 18 hrs by antisense two-plate differential sensitivity cellular assay relative to control", "assay_type": "functional", "outline": "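S. aureus RN450 carrying the fabF antisense plasmid S1–1941, plus a vector-only control strain, grown 18–20 h at 37 °C in LB with 34 µg/mL chloramphenicol. Seeded at 1:1000 of OD 3.0 into LB agar with 0.2% glucose and 15 µg/mL chloramphenicol; antisense plates also got 50 mM xylose. Samples added to agar wells, incubated 18 h at 37 °C, and zones measured. MDC was found by twofold serial dilution.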"}, "Enterococcus faecalis": {"tested_on": "Enterococcus faecalis", "experiment": "Antibacterial activity against Enterococcus faecalis CL8516 after 20 hrs by NCCLS method", "assay_type": "functional", "conditions": "CL8516, 20 h", "outline": "as §1"}},
  "data": [
    {"smiles": "C=C1[C@H]2CC[C@@]3(C=CC(=O)[C@@](C)(CCC(=O)Nc4c(O)ccc(C(=O)O)c4O)[C@@H]3C2)[C@H]1O", "note": "[PLATENCIN A3]", "values": [
      {"measurement": "MIC", "setting": "Bacillus subtilis", "value": 64, "unit": "µg/mL"},
      {"measurement": "MIC", "setting": "Escherichia coli [1]", "value": 16, "unit": "µg/mL"},
      {"measurement": "MIC", "setting": "Staphylococcus aureus [2]", "value": 16, "unit": "µg/mL"},
      {"measurement": "MIC", "setting": "Escherichia coli [3]", "value": "> 64", "unit": "µg/mL"},
      {"measurement": "IC50", "setting": "HeLa", "value": "> 100", "unit": "µM"},
      {"measurement": "IC50", "setting": "[4]", "value": 7.1, "unit": "µg/mL"},
      {"measurement": "MIC", "setting": "Staphylococcus aureus [5]", "value": "> 64", "unit": "µg/mL"},
      {"measurement": "MIC", "setting": "Haemophilus influenzae", "value": 64, "unit": "µg/mL"},
      {"measurement": "MIC", "setting": "Candida albicans", "value": "> 64", "unit": "µg/mL"},
      {"measurement": "Activity", "setting": "Staphylococcus aureus [6]", "value": 20, "unit": "µg/mL"},
      {"measurement": "MIC", "setting": "Enterococcus faecalis", "value": 64, "unit": "µg/mL"}
    ]},
    {"smiles": "C[C@@]1(O)C[C@@]23C=CC(=O)[C@@](C)(CCC(=O)Nc4c(O)ccc(C(=O)O)c4O)[C@@H]2C[C@@H]1CC3", "note": "[PLATENCIN A4]", "values": [
      {"measurement": "MIC", "setting": "Bacillus subtilis", "value": "> 64", "unit": "µg/mL"},
      {"measurement": "MIC", "setting": "Escherichia coli [1]", "value": 32, "unit": "µg/mL"},
      {"measurement": "MIC", "setting": "Staphylococcus aureus [2]", "value": "> 64", "unit": "µg/mL"},
      {"measurement": "MIC", "setting": "Escherichia coli [3]", "value": "> 64", "unit": "µg/mL"},
      {"measurement": "IC50", "setting": "HeLa", "value": "> 100", "unit": "µM"},
      {"measurement": "IC50", "setting": "[4]", "value": 25.1, "unit": "µg/mL"},
      {"measurement": "MIC", "setting": "Staphylococcus aureus [5]", "value": "> 64", "unit": "µg/mL"},
      {"measurement": "MIC", "setting": "Haemophilus influenzae", "value": "> 64", "unit": "µg/mL"},
      {"measurement": "MIC", "setting": "Candida albicans", "value": "> 64", "unit": "µg/mL"},
      {"measurement": "Activity", "setting": "Staphylococcus aureus [6]", "value": 100, "unit": "µg/mL"},
      {"measurement": "MIC", "setting": "Enterococcus faecalis", "value": "> 64", "unit": "µg/mL"}
    ]},
    {"smiles": "C=C1C[C@@]23C=CC(=O)[C@@](C)(CCC(=O)Nc4c(O)ccc(C(=O)O)c4O)[C@@H]2C[C@@H]1CC3", "note": "[PLATENCIN]", "values": [
      {"measurement": "MIC", "setting": "Bacillus subtilis", "value": 1, "unit": "µg/mL"},
      {"measurement": "MIC", "setting": "Escherichia coli [1]", "value": 2, "unit": "µg/mL"},
      {"measurement": "MIC", "setting": "Staphylococcus aureus [2]", "value": 0.5, "unit": "µg/mL"},
      {"measurement": "MIC", "setting": "Escherichia coli [3]", "value": "> 64", "unit": "µg/mL"},
      {"measurement": "IC50", "setting": "HeLa", "value": 86, "unit": "µM"},
      {"measurement": "IC50", "setting": "[4]", "value": 12, "unit": "µg/mL"},
      {"measurement": "MIC", "setting": "Staphylococcus aureus [5]", "value": 8, "unit": "µg/mL"},
      {"measurement": "MIC", "setting": "Haemophilus influenzae", "value": 64, "unit": "µg/mL"},
      {"measurement": "MIC", "setting": "Candida albicans", "value": "> 64", "unit": "µg/mL"},
      {"measurement": "Activity", "setting": "Staphylococcus aureus [6]", "value": 0.2, "unit": "µg/mL"},
      {"measurement": "MIC", "setting": "Enterococcus faecalis", "value": 2, "unit": "µg/mL"}
    ]}
  ]
}
